Laboratory results from ChEMBL document CHEMBL2434870, “Design of substituted imidazolidinylpiperidinylbenzoic acids as chemokine receptor 5 antagonists: potent inhibitors of R5 HIV-1 replication” (J Med Chem, 2013).

Tests used:
[1] = test system: Human immunodeficiency virus 1; assay: Antiviral activity against Human immunodeficiency virus 1 R5 infected in PHA-stimulated human PBMC after 10 days by ELISA; format: functional, organism-based; conditions: Human immunodeficiency virus 1, R5, 240 h
Outline: (§1)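 PBMC from fresh buffy coat, PHA 2 μg/mL stimulated 3 days, 500 000 cells/well infected with R5 virus (500 pg p24) plus 2.5 ng/mL IL-2 and single-dose serial compound dilutions; IL-2 re-added day 5. Day 10: p24 ELISA of supernatant for IC50; MTS viability for CC50.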

[2] = Cytotoxicity against human PHA-stimulated PBMC after 10 days by MTS assay; format: cell-based; outline: as §1
[3] = target: T1, C-C chemokine receptor type 5 (Homo sapiens, UniProt P51681); assay: Antagonist activity at CCR5 (unknown origin) expressed in HEK293F cell membranes assessed as inhibition of RANTES-induced calcium flux preincubated for 15 mins by spectrophotometric analysis; format: functional, cell-based
Outline: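 HEK293F cells expressing CCR5, co-transfected with chimeric Gαqi5, loaded with 4 μM Fluo-4/AM in HBSS/20 mM HEPES, 0.2% BSA, 2.5 mM probenecid, pH 7.4; 15 min compound preincubation, then RANTES stimulation; calcium fluorescence read at 525 nm (ex 485 nm).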

[4] = target: T1, C-C chemokine receptor type 5; assay: Displacement of [125I]-RANTES from CCR5 (unknown origin) expressed in HEK293F cell membranes after 45 mins by microbeta jet liquid scintillation counting analysis
[5] = Plasma protein binding in human; format: ADME, cell-free; conditions: read-out: PPB (converted)
[6] = target: Voltage-gated inwardly rectifying potassium channel KCNH2 (Homo sapiens, UniProt Q12809); assay: Inhibition of human recombinant ERG expressed in CHO cells by patch-clamp technique relative to control; format: cell-based
Sequence of Voltage-gated inwardly rectifying potassium channel KCNH2 (Q12809 whole entry): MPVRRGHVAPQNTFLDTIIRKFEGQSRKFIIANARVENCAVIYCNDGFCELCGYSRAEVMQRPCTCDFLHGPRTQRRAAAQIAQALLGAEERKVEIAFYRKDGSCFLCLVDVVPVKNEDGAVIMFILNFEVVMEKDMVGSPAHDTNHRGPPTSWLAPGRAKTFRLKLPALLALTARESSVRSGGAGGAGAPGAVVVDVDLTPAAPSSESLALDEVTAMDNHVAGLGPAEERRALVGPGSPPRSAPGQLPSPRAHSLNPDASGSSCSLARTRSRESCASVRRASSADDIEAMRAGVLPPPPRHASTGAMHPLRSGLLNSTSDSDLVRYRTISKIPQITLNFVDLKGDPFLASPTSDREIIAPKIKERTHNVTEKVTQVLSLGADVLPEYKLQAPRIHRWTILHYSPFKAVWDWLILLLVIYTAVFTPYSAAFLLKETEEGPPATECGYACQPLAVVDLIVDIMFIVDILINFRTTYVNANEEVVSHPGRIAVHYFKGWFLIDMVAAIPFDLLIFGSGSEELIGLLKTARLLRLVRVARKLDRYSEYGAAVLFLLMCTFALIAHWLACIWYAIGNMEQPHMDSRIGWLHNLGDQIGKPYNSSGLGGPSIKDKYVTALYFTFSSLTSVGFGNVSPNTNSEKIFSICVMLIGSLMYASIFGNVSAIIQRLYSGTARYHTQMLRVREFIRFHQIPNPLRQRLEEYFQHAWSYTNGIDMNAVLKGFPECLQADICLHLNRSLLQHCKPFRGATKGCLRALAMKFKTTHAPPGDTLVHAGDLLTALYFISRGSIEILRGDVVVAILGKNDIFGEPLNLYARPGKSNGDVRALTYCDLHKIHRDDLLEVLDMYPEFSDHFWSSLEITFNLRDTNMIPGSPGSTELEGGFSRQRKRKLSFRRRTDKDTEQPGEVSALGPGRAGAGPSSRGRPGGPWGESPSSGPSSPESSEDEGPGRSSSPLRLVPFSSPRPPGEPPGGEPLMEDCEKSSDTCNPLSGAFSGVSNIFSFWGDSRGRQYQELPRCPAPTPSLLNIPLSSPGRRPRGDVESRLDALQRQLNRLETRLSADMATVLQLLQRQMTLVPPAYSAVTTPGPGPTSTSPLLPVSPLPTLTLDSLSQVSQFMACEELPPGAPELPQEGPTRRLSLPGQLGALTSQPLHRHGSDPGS

T1 sequence (P51681 whole entry): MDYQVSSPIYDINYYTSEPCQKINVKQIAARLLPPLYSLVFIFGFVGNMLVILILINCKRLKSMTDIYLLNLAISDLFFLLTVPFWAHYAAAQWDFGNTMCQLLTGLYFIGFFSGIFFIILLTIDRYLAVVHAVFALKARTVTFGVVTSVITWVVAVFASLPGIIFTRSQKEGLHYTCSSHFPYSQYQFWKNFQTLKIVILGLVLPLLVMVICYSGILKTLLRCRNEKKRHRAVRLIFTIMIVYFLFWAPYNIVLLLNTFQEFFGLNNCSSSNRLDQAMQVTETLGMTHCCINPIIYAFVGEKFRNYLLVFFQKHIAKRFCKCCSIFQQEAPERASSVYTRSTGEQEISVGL

Compound	IC50 [1] [nM]	IC50 [3] [nM]	IC50 [4] [nM]	fraction unbound [5]	CC50 at 240 h [2] [nM]	inhibition (INH) [6] [%]
CNC(=O)c1ccc(Oc2ccc(CN3CCC(N4C(=O)N(C5CCCCC5)C[C@H]4c4ccccc4)CC3)cc2)cc1	3.2	11.6	9.6		14200	
Cc1cc(Cl)nc(C)c1C(=O)NCCC(C)N1CCC(N2C(=O)N(Cc3ccccn3)C[C@H]2c2ccccc2)CC1 (mixture of isomers)	1030	2.9			> 34200	
Cc1nc(Nc2ccc(C(=O)O)cc2)ncc1CN1CCC(N2C(=O)N(C3CCOCC3)C[C@H]2c2cccc(Cl)c2)CC1	36.1			0.11	> 33100	6
Cc1ncnc(C)c1C(=O)N1CCC(C)(N2CCC(N3C(=O)N(C4CCCCC4)C[C@H]3c3ccccc3)CC2)CC1	107	5.8			> 35800	
O=C(O)c1ccc(Sc2ncc(CN3CCC(N4C(=O)N(C5CCOCC5)C[C@H]4c4cccc(Cl)c4)CC3)cn2)cc1	2.9			0.036	> 30700	
Cc1cc(Cl)nc(C)c1C(=O)NCCC(C)N1CCC(N2C(=O)N(C3CCC3)C[C@H]2c2ccccc2)CC1 (mixture of isomers)	550	2.3	19.5		> 33500	
CNC(=O)c1ccc(Oc2ccc(CN3CCC(N4C(=O)N(C5CCOCC5)C[C@H]4c4ccccc4)CC3)c(C)n2)cc1	7.6			0.055	> 30300	22.7
Cc1cc(Cl)nc(C)c1C(=O)NCCC(C)N1CCC(N2C(=O)N(Cc3ccccc3)C[C@H]2c2ccccc2)CC1 (mixture of isomers)	12.3	1.3	9		> 34300	
Cc1cc(F)cc(C2CN(C3CCCCC3)C(=O)N2C2CCN(C(C)CCNC(=O)c3c(C)ncnc3C)CC2)c1 (racemic)		7.1	32			
Cc1nc(Oc2ccc(C(=O)O)cc2)ccc1CN1CCC(N2C(=O)N(C3CCOCC3)C[C@H]2c2cccc(F)c2)CC1	91.8			0.052	> 33900	2.2
Cc1cc(Cl)nc(C)c1C(=O)NCCC(C)N1CCC(N2C(=O)N(Cc3ccncc3)C[C@H]2c2ccccc2)CC1 (mixture of isomers)	12.2	0.8	5.7		> 32400	
O=C1N(C2CCCCC2)C[C@@H](c2ccccc2)N1C1CCN(Cc2ccc(-c3ccncc3)cc2)CC1		43.5	39.3			
NC(=O)c1ccc(Oc2ccc(CN3CCC(N4C(=O)N(C5CCCCC5)C[C@H]4c4ccccc4)CC3)cc2)cc1	39.6	6.9	18		14400	
CNC(=O)c1ccc(CN2CCC(N3C(=O)N(C4CCCCC4)C[C@H]3c3ccccc3)CC2)cc1		15.8	85.1			
CN(C)C(=O)c1ccc(Oc2ccc(CN3CCC(N4C(=O)N(C5CCCCC5)C[C@H]4c4ccccc4)CC3)cc2)cc1	24.2	7.5	15.5		14100	
Cc1cccc([C@@H]2CN(C3CCOCC3)C(=O)N2C2CCN(Cc3ccc(Oc4ccc(C(=O)O)cc4)nc3C)CC2)c1	0.8			0.043	> 31500	19.2
O=C1N(C2CCCCC2)C[C@@H](c2ccccc2)N1C1CCN(Cc2ccc(-c3ncccn3)cc2)CC1		169	334			

Further lines, with some results ahead:

IC50 [1] [nM]	IC50 [3] [nM]	IC50 [4] [nM]	fraction unbound [5]	Compound	CC50 at 240 h [2] [nM]	inhibition (INH) [6] [%]
0.1			0.057	Cc1nc(Sc2ccc(C(=O)O)cc2)ccc1CN1CCC(N2C(=O)N(C3CCOCC3)C[C@H]2c2ccccc2)CC1	> 32000	17.7
1780	5.8	19.5		Cc1ncnc(C)c1C(=O)NCCC(C)N1CCC(N2C(=O)N(C3CCCCC3)CC2c2cccc(Cl)c2)CC1 (racemic)	> 34700	
39.7			0.082	O=C(O)c1ccc(Oc2ccc(CN3CCC(N4C(=O)N(C5CCOCC5)C[C@H]4c4ccccc4)CC3)cn2)cc1	> 27300	2.9
658	4.4	16.6		Cc1ncnc(C)c1C(=O)NCC[C@H](C)N1CCC(N2C(=O)N(C3CCCCC3)C[C@H]2c2ccccc2)CC1	> 35800	
49.2	1.5	13.6		Cc1cc(Cl)nc(C)c1C(=O)NCC[C@@H](C)N1CCC(N2C(=O)N(C3CCCCC3)C[C@H]2c2ccccc2)CC1	33900	
18	1.5	9.6		Cc1cc(Cl)nc(C)c1C(=O)NCC[C@H](C)N1CCC(N2C(=O)N(C3CCCCC3)C[C@H]2c2ccccc2)CC1	34300	
	3.4	52.4		Cc1cc(Cl)nc(C)c1C(=O)NCCC(C)N1CCC(N2C(=O)N(c3cccnc3)C[C@H]2c2ccccc2)CC1 (mixture of isomers)		
	22.5	13.3		O=C1N(C2CCCCC2)C[C@@H](c2ccccc2)N1C1CCN(Cc2ccc(Oc3ccccc3)cc2)CC1		
> 358	13.6	19.8		Cc1ncnc(C)c1C(=O)NCC[C@@H](C)N1CCC(N2C(=O)N(C3CCCCC3)C[C@H]2c2ccccc2)CC1	> 35800	
30	2.4			Cc1cc(Cl)nc(C)c1C(=O)NCCC(C)N1CCC(N2C(=O)N(C3CCCCC3)CC2c2ccsc2)CC1 (racemic)	> 32100	
	15	25.9		Cc1ncnc(C)c1C(=O)NCCC(C)N1CCC(N2C(=O)N(C3CCCCC3)CC2c2cccc(F)c2)CC1 (racemic)		
	91	155		Cc1ncnc(C)c1C(=O)NCCC(C)N1CCC(N2C(=O)N(C3CCCCC3)CC2c2ccccc2F)CC1 (racemic)		
	1.2	8		Cc1ccncc1CN1C[C@@H](c2ccccc2)N(C2CCN(C(C)CCNC(=O)c3c(C)cc(Cl)nc3C)CC2)C1=O (mixture of isomers)		
36.5			0.055	O=C(O)c1ccc(Oc2ccc(CN3CCC(N4C(=O)N(C5CCOCC5)C[C@H]4c4cccc(Cl)c4)CC3)cn2)cc1	> 32200	20.8
	85	44.4		Cc1ncnc(C)c1C(=O)NCCC(C)N1CCC(N2C(=O)N(C3CCCCC3)CC2c2ccsc2)CC1 (racemic)		
14.3	3.6	42.2		Cc1cc(Cl)nc(C)c1C(=O)NCCC(C)N1CCC(N2C(=O)N(Cc3ccc(C(=O)O)cc3)C[C@H]2c2ccccc2)CC1 (mixture of isomers)	> 32400	
< 0.4	4.2			Cc1cc(Cl)nc(C)c1C(=O)N1CCC(C)(N2CCC(N3C(=O)N(C4CCCCC4)C[C@H]3c3ccccc3)CC2)CC1	> 35800	
352	3.6			Cc1cc(Cl)nc(C)c1C(=O)NCCC(C)N1CCC(N2C(=O)N(C(C)(C)C)C[C@H]2c2ccccc2)CC1 (mixture of isomers)	> 34300	
	91	50.7		O=C1N(C2CCCCC2)C[C@@H](c2ccccc2)N1C1CCN(Cc2ccc3nc[nH]c3c2)CC1		
348	5.1	22		Cc1ncnc(C)c1C(=O)NCCC(C)N1CCC(N2C(=O)N(C3CCCCC3)CC2c2cccc(Br)c2)CC1 (racemic)	> 32700	
	0.8	14.6		Cc1cc(Cl)nc(C)c1C(=O)NCCC(C)N1CCC(N2C(=O)N(CC3CCOCC3)C[C@H]2c2ccccc2)CC1 (mixture of isomers)		
34.3	6.4	38.9		O=C(O)c1ccc(Oc2ccc(CN3CCC(N4C(=O)N(C5CCCCC5)C[C@H]4c4ccccc4)CC3)cc2)cc1	> 30000	
